Experimental data published in ChEMBL document CHEMBL5303300, “EUbOPEN Chemogenomics Library - Multiplex” (2023).
Values joined by “and” are separate entries in the source; they are usually repeats but may differ in a detail not shown here. Equal values may be shown once.

Tested on: U2OS
Assay: Multiplex assay against U2OS
Assay type: toxicity, cell-based
Conditions: human, number of replicates 2
How it was run: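 At seeding, live cells were stained with Hoechst33342, BioTracker Green Microtubule Cytoskeleton Dye, MitoTracker Red and Annexin V Alexa Fluor 680. After compound addition they were imaged on a CQ1 microscope at 37°C and 5% CO2, and CellPathfinder machine-learning gating sorted them into Hoechst high-intensity objects or normal cells, with normal cells further split into healthy, pyknosed or fragmented nuclei and pyknosed cells into mitotic or apoptotic. Tubulin, mitochondrial-mass and membrane-permeability phenotypes are given as per cents of cells with healthy nuclei.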

[1] = 12 h, 1 µM, compound concentration 1 uM
[2] = 12 h, 10 µM, compound concentration 10 uM
[3] = 24 h, 1 µM, compound concentration 1 uM
[4] = 24 h, 10 µM, compound concentration 10 uM
[5] = 48 h, 1 µM, compound concentration 1 uM
[6] = 48 h, 10 µM, compound concentration 10 uM

SMILES: COc1ccc2cc(S(=O)(=O)N[C@H](CC(=O)N[C@H](Cc3ccc(CN4[C@H](C)CCC[C@@H]4C)cc3)C(=O)N(C)C(C)C)c3ccc4c(c3)OCO4)ccc2c1.Cl
- Population Apoptotic (%) [1]: 20% and 30%
- Population Fragmented Nuclei (%) [1]: 8% and 4%
- Population Healthy Nuclei (%) [1]: 76% and 85%
- Population Hoechst High Intensity Objects (%) [1]: 2% and 0%
- Population Membrane Permeable-Phenotype (%) [1]: 11% and 14%
- Population Mitochondria Different-Phenotype (%) [1]: 7% and 20%
- Population Mitotic Cells (%) [1]: 80% and 69%
- Population Normal (%) [1]: 97% and 99%
- Population Pyknosed Nuclei (%) [1]: 14% and 10%
- Population Tubulin-Different-Phenotype (%) [1]: 30% and 45%
- Population Apoptotic (%) [2]: 100% and 66%
- Population Healthy Nuclei (%) [2]: 50% and 75%
- Population Hoechst High Intensity Objects (%) [2]: 3% and 0%
- Population Membrane Permeable-Phenotype (%) [2]: 81% and 37%
- Population Mitochondria Different-Phenotype (%) [2]: 81% and 58%
- Population Normal (%) [2]: 96% and 100%
- Population Pyknosed Nuclei (%) [2]: 18% and 21%
- Population Tubulin-Different-Phenotype (%) [2]: 93% and 100%
- Population Apoptotic (%) [3]: 50%
- Population Fragmented Nuclei (%) [3]: 5% and 6%
- Population Healthy Nuclei (%) [3]: 79% and 73%
- Population Hoechst High Intensity Objects (%) [3]: 2% and 0%
- Population Membrane Permeable-Phenotype (%) [3]: 3% and 11%
- Population Mitochondria Different-Phenotype (%) [3]: 12% and 21%
- Population Mitotic Cells (%) [3]: 50% and 49%
- Population Normal (%) [3]: 97% and 99%
- Population Pyknosed Nuclei (%) [3]: 15% and 19%
- Population Tubulin-Different-Phenotype (%) [3]: 32% and 42%
- Population Apoptotic (%) [4]: 72% and 81%
- Population Fragmented Nuclei (%) [4]: 21% and 7%
- Population Healthy Nuclei (%) [4]: 43% and 62%
- Population Hoechst High Intensity Objects (%) [4]: 3% and 0%
- Population Membrane Permeable-Phenotype (%) [4]: 92% and 74%
- Population Mitochondria Different-Phenotype (%) [4]: 71% and 61%
- Population Mitotic Cells (%) [4]: 27% and 18%
- Population Normal (%) [4]: 96% and 100%
- Population Pyknosed Nuclei (%) [4]: 34% and 30%
- Population Tubulin-Different-Phenotype (%) [4]: 100% and 98%
- Population Apoptotic (%) [5]: 76% and 84%
- Population Fragmented Nuclei (%) [5]: 18% and 7%
- Population Healthy Nuclei (%) [5]: 60% and 74%
- Population Hoechst High Intensity Objects (%) [5]: 0%
- Population Membrane Permeable-Phenotype (%) [5]: 7% and 13%
- Population Mitochondria Different-Phenotype (%) [5]: 10% and 18%
- Population Mitotic Cells (%) [5]: 23% and 15%
- Population Normal (%) [5]: 100% and 99%
- Population Pyknosed Nuclei (%) [5]: 20% and 17%
- Population Tubulin-Different-Phenotype (%) [5]: 25% and 32%
- Population Apoptotic (%) [6]: 100% and 95%
- Population Healthy Nuclei (%) [6]: 22% and 42%
- Population Hoechst High Intensity Objects (%) [6]: 0%
- Population Membrane Permeable-Phenotype (%) [6]: 83% and 85%
- Population Mitochondria Different-Phenotype (%) [6]: 50% and 70%
- Population Mitotic Cells (%) [6]: 0% and 4%
- Population Normal (%) [6]: 100%
- Population Pyknosed Nuclei (%) [6]: 40% and 51%
- Population Tubulin-Different-Phenotype (%) [6]: 83% and 99%

SMILES: CSc1cc2c(cc1C(F)(F)F)N(C(=O)Nc1cccnc1)CC2
- Population Apoptotic (%) [1]: 33% and 45%
- Population Healthy Nuclei (%) [1]: 61% and 90%
- Population Hoechst High Intensity Objects (%) [1]: 0%
- Population Membrane Permeable-Phenotype (%) [1]: 0% and 2%
- Population Mitochondria Different-Phenotype (%) [1]: 0% and 1%
- Population Mitotic Cells (%) [1]: 66% and 54%
- Population Normal (%) [1]: 100%
- Population Pyknosed Nuclei (%) [1]: 17% and 8%
- Population Tubulin-Different-Phenotype (%) [1]: 71% and 84%
- Population Apoptotic (%) [2]: 42% and 66%
- Population Healthy Nuclei (%) [2]: 82% and 50%
- Population Hoechst High Intensity Objects (%) [2]: 0% and 3%
- Population Membrane Permeable-Phenotype (%) [2]: 0% and 7%
- Population Mitochondria Different-Phenotype (%) [2]: 0%
- Population Mitotic Cells (%) [2]: 57% and 33%
- Population Normal (%) [2]: 100% and 96%
- Population Pyknosed Nuclei (%) [2]: 12% and 11%
- Population Tubulin-Different-Phenotype (%) [2]: 94% and 38%
- Population Apoptotic (%) [3]: 60% and 26%
- Population Healthy Nuclei (%) [3]: 69% and 89%
- Population Hoechst High Intensity Objects (%) [3]: 0%
- Population Membrane Permeable-Phenotype (%) [3]: 3% and 1%
- Population Mitochondria Different-Phenotype (%) [3]: 0%
- Population Mitotic Cells (%) [3]: 40% and 73%
- Population Normal (%) [3]: 100%
- Population Pyknosed Nuclei (%) [3]: 12% and 6%
- Population Tubulin-Different-Phenotype (%) [3]: 66% and 84%
- Population Apoptotic (%) [4]: 100% and 45%
- Population Healthy Nuclei (%) [4]: 66% and 88%
- Population Hoechst High Intensity Objects (%) [4]: 2% and 0%
- Population Membrane Permeable-Phenotype (%) [4]: 0% and 1%
- Population Mitochondria Different-Phenotype (%) [4]: 0% and 1%
- Population Normal (%) [4]: 97% and 100%
- Population Pyknosed Nuclei (%) [4]: 11% and 7%
- Population Tubulin-Different-Phenotype (%) [4]: 58% and 93%
- Population Apoptotic (%) [5]: 83% and 46%
- Population Fragmented Nuclei (%) [5]: 6% and 2%
- Population Healthy Nuclei (%) [5]: 83% and 90%
- Population Hoechst High Intensity Objects (%) [5]: 3% and 0%
- Population Membrane Permeable-Phenotype (%) [5]: 6% and 1%
- Population Mitochondria Different-Phenotype (%) [5]: 0%
- Population Normal (%) [5]: 96% and 100%
- Population Pyknosed Nuclei (%) [5]: 10% and 6%
- Population Tubulin-Different-Phenotype (%) [5]: 67% and 85%
- Population Apoptotic (%) [6]: 29% and 42%
- Population Fragmented Nuclei (%) [6]: 3% and 10%
- Population Healthy Nuclei (%) [6]: 89% and 75%
- Population Hoechst High Intensity Objects (%) [6]: 0% and 2%
- Population Membrane Permeable-Phenotype (%) [6]: 1% and 0%
- Population Mitochondria Different-Phenotype (%) [6]: 0%
- Population Mitotic Cells (%) [6]: 70% and 57%
- Population Normal (%) [6]: 100% and 98%
- Population Pyknosed Nuclei (%) [6]: 7% and 14%
- Population Tubulin-Different-Phenotype (%) [6]: 94% and 40%
